Screens deposited in PubChem BioAssay by several laboratories.
CHT block – inhibitors of human choline transporter CHT; 310,000 compounds, 0.86% hits; High affinity choline transporter 1 (Homo sapiens), Q9GZV3; CHT-expressing cells, membrane potential dye, choline response; hits give low values; AID 488975, 2010; B-score at 10 µM;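 active means B-score over 3 SD under the library average, and starting fluorescence ratio not unusually high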;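 further: choline stimulus applied at its EC90 after an EC20 pre-addition; B-score computed on integrated fluorescence ratio after choline addition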
procasp7 counter – procaspase-7 activators, primary screen, counter-screen for procaspase-3 activator project, biochemical, absorbance, HTS, human; Caspase-7 (Homo sapiens), P55210; recombinant procaspase-7, Ac-DEVD-pNA absorbance 405 nm; D23A/D198A/D206A triple mutant, cannot self-cleave; scale: DMSO 0, 5 µM enzyme 100; activation, % at 8.5 µM; 330,000 compounds, 0.093% hits; AID 463210, 2010;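 active means percent activation above the screen-wide mean plus 3 SD, cut at about 25% in these data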
Target sequence (P55210 whole entry D23A/D198A/D206A): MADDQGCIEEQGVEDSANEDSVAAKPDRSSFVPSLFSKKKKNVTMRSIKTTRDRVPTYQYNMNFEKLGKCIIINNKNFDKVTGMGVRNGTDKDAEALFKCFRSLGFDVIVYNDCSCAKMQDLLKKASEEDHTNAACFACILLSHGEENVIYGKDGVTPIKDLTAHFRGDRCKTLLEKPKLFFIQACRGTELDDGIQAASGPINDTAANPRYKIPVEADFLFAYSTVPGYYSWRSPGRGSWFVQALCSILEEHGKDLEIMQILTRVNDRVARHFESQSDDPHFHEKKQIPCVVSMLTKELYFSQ
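buffer or medium = Zinc-free HEPES/NaCl buffer, pH 7.4 | material = Procaspase-7 triple mutant (PC-7 D3A) | input = 2 µM procaspase-7 mutant as dispensed | signal = Epi-absorbance of released pNA at 405 nm, two timepoints | timing = 1 h preincubation, 2 h reaction | replicates = singlicate compound testing | evaluation = % activation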
CHT PAM – CHT positive allosteric modulators, primary screen, cell-based, membrane potential dye, choline EC20; High affinity choline transporter 1 (Homo sapiens), Q9GZV3; B-score at 10 µM; CHT-expressing cells; hits give high values; LV-AA mutant CHT in HEK293 cells; 310,000 compounds, 0.49% hits;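 active means initial fluorescence not abnormally high and integrated response B-score, plate-corrected, over 3 SD above library mean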
procasp3 activ – activators of human procaspase-3 D3A mutant, primary screen, biochemical, absorbance, PC-3 D3A mutant, single concentration. Caspase-3 (Homo sapiens), P42574. recombinant procaspase-3 D3A, Ac-DEVD-pNA absorbance 405 nm. activation, % at 8.5 µM. 330,000 compounds, 0.11% hits. AID 463141, 2010;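 active means activation above the mean of all tested compounds plus 3 SD, cut at about 21% in these data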;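 further: 0% = DMSO alone and 100% = DMSO wells spiked with extra 5 µM PC-3 D3A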
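Test system: Procaspase-3 D3A mutant; medium: Zinc-free HEPES/NaCl buffer with 0.01% Triton X-100 at pH 7.4; reagent: DEVD-pNA substrate; doses: one concentration, 8.5 µM nominal, 0.8% DMSO; times: 1 h preincubation plus 2 h reaction at 25 °C; signal: Epi-absorbance at 405 nm of released p-nitroaniline, 0 and 120 min; replicates: singlicate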
PC3 dual counter – procaspase-3 activators, counter-screen for dual procaspase-3/7 activator project, biochemical, absorbance, PC-3 D3A mutant, human | shares compounds with procasp7 counter | recombinant PC-3 D3A, Ac-DEVD-pNA absorbance 405 nm; aspartates 9, 28, 175 changed to alanine; 100% = enzyme control | activation, % at 8.5 µM | 290 tested, under 10 active | AID 493114, 2011;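 active means mean percent activation across triplicates above a set limit taken from the earlier primary procaspase-3 screen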;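 further: 0% = DMSO wells and 100% = DMSO wells with 5 µM added PC-3 D3A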
Procasp7 act – activation of procaspase-7 enzyme – biochemical, absorbance, human, dual procaspase-3/-7 activator project, confirmation | 290 tested, under 10 active | shares compounds with procasp7 counter | activation, % at 8.5 µM | recombinant procaspase-7, Ac-DEVD-pNA absorbance 405 nm; D23A/D198A/D206A mutant that cannot self-cleave;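 active means mean activation above a set limit carried over from the earlier primary screen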;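 further: 0% = DMSO only and 100% = DMSO with added 5 µM PC-7 enzyme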
Numbers without * were called inactive; i = inactive; nt = no result given. Only some compounds are listed: those with a hit (about 1.3% of all), similar ones and a draw of the others.

SMILES	CHT block	procasp7 counter	CHT PAM	procasp3 activ	PC3 dual counter	Procasp7 act
O=c1cc(CN2CCN(S(=O)(=O)c3cccc(Cl)c3)CC2)c2ccc(O)cc2o1	nt	21.6	nt	20.3	nt	nt
N#CCNC(=O)c1nn2c(C(F)(F)F)cc(-c3ccccc3)nc2c1Br	i	25.9*	i	-10.2	0.0	1.3
COc1cc(/C=C(\NC(=O)c2ccccc2)C(=O)Nc2nccs2)ccc1OC(C)=O	i	4.3	i	4.4	nt	nt
CCCCN1CC(=O)N2[C@H]3c4cc(Br)ccc4OC[C@@H]3[C@H](C(=O)OCC)[C@]2(C)C1=O	nt	8.1	nt	5.1	nt	nt
CCN(CC)c1ccc(-c2c(C#N)c(N)nc(OC)c2C#N)cc1	i	27.0*	i	60.0*	-27.2	-34.8
O=S(=O)(c1ccc(Br)cc1)N1CCCc2ccccc21	i	10.3	i	7.2	nt	nt
Nc1c(S(=O)(=O)c2cccs2)c2nc3ccccc3nc2n1Cc1cccs1	i	77.7*	i	81.6*	-11.1	-21.4
CCOC(=O)[C@H]1[C@H]2COc3ccc(Br)cc3[C@@H]2N2C(=O)CN(Cc3ccc(OC)cc3)C(=O)[C@@]12C	nt	1.3	nt	-0.1	nt	nt
Nc1nonc1C(=O)N/N=C/c1cc2c(cc1[N+](=O)[O-])OCO2	i	-0.9	i	-5.3	nt	nt
Cn1nc(C(=O)NNC(=O)c2cccc(Cl)c2)c2ccccc2c1=O	nt	25.9*	nt	10.1	2.4	-0.8
O=C(CCC(=O)N(CC(=O)NC1CCCC1)Cc1ccccc1)Nc1nccs1	i	101.3*	i	1.7	1.6	0.6
COC(=O)c1cccc(N(CC(=O)NC2CCCC2)C(=O)CCC(=O)Nc2cc(C)on2)c1	i	57.2*	i	0.1	2.9	-0.6
CC(=O)c1ccc(N(CC(=O)NC2CCCC2)C(=O)CNC(=O)c2cccs2)cc1	i	-9.7	i	-5.6	nt	nt
Cc1cccc(C2=NN(c3ccccc3)[C@H](CO)[C@H]2c2ccccc2)c1	nt	34.6*	nt	20.3	-30.5	-34.4
CC(C)(Oc1ccc(Br)cc1Cl)C(=O)Nc1ccon1	i	6.6	i	2.7	nt	nt
CCCCN1C(=O)C(=O)N(CC(=O)c2cc(C)n(C3CC3)c2C)C1=O	nt	0.2	nt	-10.8	nt	nt
O=C(NCCN1CCOCC1)C(=O)c1c[nH]c2ccccc12	i	30.4*	i	1.3	1.8	1.7
COc1ccc(/C=C2\OC(=O)c3c(OC)cccc32)cc1OC	i	89.3*	i	-19.4	-27.4	-35.3
Cn1nc(C(=O)NNC(=O)c2ccc(Cl)c(S(N)(=O)=O)c2)c2ccccc2c1=O	nt	-1.1	nt	4.4	nt	nt
CCOc1cc(-c2c(C#N)c(N)nc3c2CCc2ccccc2-3)ccc1O	i	26.3*	i	3.0	-0.1	-4.9
CC(c1ccccc1)C1C(C#N)=C(N)SC(N)=C1C#N (stereo not given)	i	-13.5	i	-5.2	nt	nt
OC[C@@H]1[C@@H](c2ccc(F)cc2)C(c2ccccc2)=NN1c1ccccc1	nt	34.3*	nt	30.4*	-30.4	-34.9
Cc1cccc(N/C=C/C(=C(C#N)C#N)N(C)C)c1	i	10.9	i	7.2	nt	nt
Cc1nc(SCC(=O)N(C)C2CCS(=O)(=O)C2)c(C#N)c(C)c1C (stereo not given)	nt	-5.2	nt	5.7	nt	nt
O=C(COC(=O)c1ccc(-n2cnnn2)cc1)Nc1cc(Cl)ccc1F	nt	-0.7	nt	2.0	nt	nt
O=S(=O)(Nc1nc(-c2ccccc2)cs1)c1cc(Cl)ccc1Cl	i	-8.8	i	-4.6	nt	nt
O=C(Nc1cccc(O)c1)c1cccc(S(=O)(=O)N2CCCC2)c1	i	25.7*	i	-6.9	1.0	0.8
CCC(C)NC(=O)CSc1ccc(NC(C)=O)cc1 (stereo not given)	i	39.1*	i	-3.7	1.8	6.9
